The record followed here is the RNAGym collection of RNA variant scans (doi:10.1126/science.aae0568).

This sample holds only a part of the variants without activity. Where only a bound is given, the exact number is not on record here.

B1: tRNA (parent)
chain: GUUCCGUUGGCGUAAUGGUAACGCGUCUCCCUCCUAAGGAGAAGACUGCGGGUUCGAGUCCCGUACGGAACG

In this data set the parent is B1. The experiment in a line: yeast fitness relative to wild type (ratio to wild type); higher = fitter; tRNA-Arg(CCU), competitive growth, 37 C, YPD. The essentials:
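Changes in genotype frequencies gave Darwinian fitness relative to wild type. Frequencies were read by 100-nucleotide paired-end sequencing of gene amplicons before and after pooled Saccharomyces cerevisiae strains, carrying tRNA-Arg(CCU) gene variants at the native locus, were competed in YPD at 37°C for 24 hours in six replicates. A genotype was kept only with ≥ 100 starting reads, and estimates < 0.5 were set to 0.5.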
As for A20U A21C C29U A57C, the yeast fitness was at most 0.5.

Consider A20U C30G A69C, for which the yeast fitness was 0.597.

As for A20U A36G, the yeast fitness is 0.766.

As for A20U A36C, the yeast fitness turned out to be 0.627.

With A20U A37C C46G, the yeast fitness was 0.528.

Regarding A20G G51A, the yeast fitness was 0.859.

Turning to A20G U35C G56C G68C, the yeast fitness is at most 0.5.

For the variant A20G C31G C46G G50A G67C, the yeast fitness was at most 0.5.

As to A20G C33U A40G C62G A70U, the yeast fitness is at most 0.5.

As to A20U C24U C30A C46G G48A, the yeast fitness was at most 0.5.

A20G C31U: the yeast fitness stood at 0.995.

On to A20G C31G, for which the yeast fitness was 0.966.

Consider A20G C31A, for which the yeast fitness came out at 0.8.

As to A20U A45U C55G, the yeast fitness came to 0.533.

In the case of A20U C27U C30A C33G A42G G51C, the yeast fitness is 0.583.

Regarding A20G C46U A70G, the yeast fitness is 0.794.

A20G G50C C60G: the yeast fitness is 0.634.

With A20G U32A, the yeast fitness stood at 0.719.

Take A20G C30A C55A G68A: the yeast fitness is at most 0.5.

With A20G U26C A37C G68A, the yeast fitness was at most 0.5.

Take A20U A36G C49U A70U: the yeast fitness is at most 0.5.

For the variant A20U C31G G38A C61A G63A, the yeast fitness is at most 0.5.

As to A20U A36G C49U C55G, the yeast fitness was found to be 0.501.

Regarding A20G U64G A70C, the yeast fitness was found to be 0.619.

A20G C29G C34A: the yeast fitness was at most 0.5.

For the variant A20G U28A A42G C55A C66A, the yeast fitness is at most 0.5.

For the variant A20G C29G A40G C49G, the yeast fitness was at most 0.5.

Turning to A20U A36G C55U, the yeast fitness was 0.573.

Regarding A20U C27G C30G A43G A65C G68C, the yeast fitness is at most 0.5.

As to A20G U28G A57U C62U, the yeast fitness was at most 0.5.

As for A20G G39C, the yeast fitness came out at 0.829.

Consider A20G G39A, for which the yeast fitness is 0.955.

On to A20G C34A A36G C66U, for which the yeast fitness was at most 0.5.

As to A20U C29U C30G C34A U35A C66A, the yeast fitness was at most 0.5.

On to A20G C30A G48A U53G, for which the yeast fitness was found to be 0.505.

As to A20U C29G, the yeast fitness turned out to be 0.721.

As to A20U C29U, the yeast fitness turned out to be 0.714.

In the case of A20U A42C A57C, the yeast fitness was at most 0.5.

Consider A20G U28G A57U A70U, for which the yeast fitness is at most 0.5.

As for A20U C31A C33G U47C C60A, the yeast fitness was at most 0.5.

Regarding A20U A36C C49A C66G, the yeast fitness was at most 0.5.

Take A20U A45C A65G: the yeast fitness was determined as 0.576.

Consider A20G U35C, for which the yeast fitness is 0.836.

With A20G U35G, the yeast fitness amounted to 0.708.

A20G G25A C55A: the yeast fitness is at most 0.5.

For the variant A20U A21C C27A G68A, the yeast fitness was at most 0.5.

In the case of A20G C60A A70U, the yeast fitness was found to be 0.605.

A20G C60A A70C: the yeast fitness was 0.556.

Consider A20G C27G A40U, for which the yeast fitness was at most 0.5.

On to A20G U32C U47A, for which the yeast fitness turned out to be 0.626.

As to A20G C27U A57C, the yeast fitness was at most 0.5.

As to A20U C24G A45G U53A, the yeast fitness was at most 0.5.

Regarding A20G C31G U64C, the yeast fitness was 0.694.

With A20G G48A A70G, the yeast fitness worked out at 0.803.

With A20G G39C G48A, the yeast fitness worked out at 0.924.

Turning to A20U C31A, the yeast fitness was 0.803.

Turning to A20U C31U, the yeast fitness is 0.926.

For A20G C33A G44A C61U, the yeast fitness turned out to be 0.553.

For A20U A21C C31A, the yeast fitness was at most 0.5.

Regarding A20U A43G A65C, the yeast fitness is at most 0.5.

For the variant A20U A21G C31U, the yeast fitness amounted to 0.609.

With A20U A45G C46U C66U A69U, the yeast fitness was at most 0.5.

As for A20U C24G, the yeast fitness came to 0.601.

A20G C29A A70U: the yeast fitness worked out at 0.557.

On to A20U C29A C30U A36U, for which the yeast fitness was at most 0.5.

Consider A20G G50A A57U, for which the yeast fitness was 0.542.

For A20G C27G G52A, the yeast fitness worked out at 0.551.

On to A20U A40G G44C G58C, for which the yeast fitness worked out at 0.574.

A20G C33G U53A: the yeast fitness was at most 0.5.

A20G U59C: the yeast fitness is 0.972.

Take A20G U59A: the yeast fitness came to 0.79.

Consider A20G U59G, for which the yeast fitness was 0.921.

On to A20G G38A U47C, for which the yeast fitness turned out to be 0.685.

Take A20G C34U A40U A42U U64A: the yeast fitness is at most 0.5.

For A20G U28A C31U U54A, the yeast fitness is 0.613.

For A20G C29U, the yeast fitness amounted to 0.88.

Take A20G C29A: the yeast fitness turned out to be 0.705.

For A20G G48A C49G U59A, the yeast fitness was at most 0.5.

Take A20G C46A C61G: the yeast fitness was at most 0.5.

As for A20G C61G, the yeast fitness worked out at 0.617.

As for A20G C61U, the yeast fitness came to 0.964.

On to A20U C27G C29U C62G, for which the yeast fitness was at most 0.5.

Turning to A20G U26A A45C, the yeast fitness amounted to 0.519.

Take A20U A70U: the yeast fitness amounted to 0.988.

With A20G G50U, the yeast fitness was 0.831.

Take A20G G50C: the yeast fitness turned out to be 0.636.

As for A20U C29U C30U U59A G67A, the yeast fitness is at most 0.5.

Consider A20G G56U A65G, for which the yeast fitness came to 0.587.

Consider A20G C30U C55U, for which the yeast fitness was at most 0.5.

Turning to A20U C22U A42G, the yeast fitness is at most 0.5.

Consider A20G G23C C31U C46G A70U, for which the yeast fitness amounted to 0.57.

In the case of A20U C33U C61U A70U, the yeast fitness was at most 0.5.

A20G G58U: the yeast fitness turned out to be 0.781.

Consider A20G G58A, for which the yeast fitness stood at 0.97.

Turning to A20G G48A, the yeast fitness amounted to 0.933.

Regarding A20U C29G C49G U53A, the yeast fitness is at most 0.5.

In the case of A20G G67C, the yeast fitness was 0.861.

On to A20G G67U, for which the yeast fitness turned out to be 0.965.

As to A20U C30G C33U C55A, the yeast fitness is at most 0.5.

With A20U C29G A45G A69U, the yeast fitness was determined as 0.525.

For the variant A20G U35A U54G, the yeast fitness is at most 0.5.

Take A20U C31U G51C: the yeast fitness was 0.562.

A20G G25C G51C: the yeast fitness was 0.658.

Take A20U A21C A45U: the yeast fitness worked out at 0.675.

With A20U C30A G58C G68A, the yeast fitness is at most 0.5.

A20U C33A C55U C61A: the yeast fitness was at most 0.5.

For the variant A20G C30G G56C C62U, the yeast fitness was at most 0.5.

Turning to A20G G23A C24G, the yeast fitness was at most 0.5.

For A20G U59G A69C, the yeast fitness stood at 0.526.

Regarding A20G C62G, the yeast fitness amounted to 0.804.

A20G C62A: the yeast fitness worked out at 0.715.

As for A20G G25C U35C G58C, the yeast fitness is at most 0.5.

For A20U A65G, the yeast fitness turned out to be 0.986.

On to A20U A65U, for which the yeast fitness amounted to 0.705.

Consider A20G G25C U47A G56C U59C, for which the yeast fitness is at most 0.5.

With A20U C29G C33U, the yeast fitness is 0.609.

A20G C33A A36C U47A C66A: the yeast fitness is at most 0.5.

With A20G G51C C61G, the yeast fitness was found to be 0.546.

Turning to A20G G25C C61U A65G, the yeast fitness worked out at 0.647.

Take A20U A21U A65U G67A: the yeast fitness was at most 0.5.

A20U A42C C60A: the yeast fitness was at most 0.5.

For the variant A20G C33U C49G G50C, the yeast fitness was at most 0.5.

As to A20G G38C, the yeast fitness turned out to be 0.789.

Regarding A20G U28G A69U, the yeast fitness is at most 0.5.

For A20G C29U U47G C49U, the yeast fitness was at most 0.5.

As for A20U C27U U64C, the yeast fitness worked out at 0.954.

For the variant A20G G23A C24G C60G, the yeast fitness is at most 0.5.

In the case of A20G C66G, the yeast fitness came out at 0.809.

On to A20G C66U, for which the yeast fitness was determined as 0.857.

Regarding A20G G56U, the yeast fitness worked out at 0.804.

With A20G G56A, the yeast fitness was determined as 1.01.

Take A20G U28C G68C: the yeast fitness came to 0.664.

Regarding A20G G23A A45U G56A, the yeast fitness was determined as 0.539.

Regarding A20U C27G C34A C46G C55A, the yeast fitness is at most 0.5.

As to A20U A65U A69U, the yeast fitness came out at 0.722.

With A20U A43C, the yeast fitness was 0.775.

In the case of A20U A43G, the yeast fitness stood at 0.978.

In the case of A20U A43U, the yeast fitness was found to be 0.905.

A20U A42C A69U: the yeast fitness amounted to 0.564.

In the case of A20G U32C G67C, the yeast fitness was 0.735.

Consider A20U A21U C31G C55A G68U, for which the yeast fitness is at most 0.5.

As to A20G U54A, the yeast fitness is 0.681.

On to A20G U54G, for which the yeast fitness amounted to 0.524.

As for A20U C29U G41C G44A A57U, the yeast fitness turned out to be 0.805.

Turning to A20G C27U, the yeast fitness turned out to be 1.1.

With A20U C27U C30A C33G A42G G51C G68C, the yeast fitness is at most 0.5.

On to A20U C24U G48A C55U C60G, for which the yeast fitness was at most 0.5.

Regarding A20G G23A U26G, the yeast fitness is at most 0.5.

A20G C29U C55G A57C C61U: the yeast fitness came out at 0.746.

With A20G U28A A69C, the yeast fitness is at most 0.5.

Regarding A20G U26A C66A, the yeast fitness is at most 0.5.

With A20U A21G C31U C46A, the yeast fitness was at most 0.5.

A20U A36G U54C C55G: the yeast fitness is at most 0.5.

On to A20G G44C, for which the yeast fitness is 0.929.

For the variant A20G C60U C66U, the yeast fitness was at most 0.5.

Consider A20G C34U A43C A57U G58A C62G, for which the yeast fitness was at most 0.5.

As for A20G U26A, the yeast fitness came out at 0.884.

On to A20U A43C G48A C62U, for which the yeast fitness turned out to be 0.787.

A20U C31G U32G: the yeast fitness is 0.531.

As to A20G C27U G58C, the yeast fitness was 0.78.

For the variant A20U A43U G48C C60G, the yeast fitness is at most 0.5.

Regarding A20U A45G C46U, the yeast fitness was found to be 0.836.

Take A20U A45C G50A: the yeast fitness was determined as 0.675.

As to A20G U64C C66G, the yeast fitness was at most 0.5.

As for A20G U28C C49A, the yeast fitness was at most 0.5.

With A20U C30U G39C A45G G68A A69C, the yeast fitness is at most 0.5.

Regarding A20G C46U G50C C61A A70C, the yeast fitness turned out to be 0.7.
